Consider five compounds from publication PMC5012948 (ChemMedChem, 2016).

The target of one experiment is SaHepPPS (Staphylococcus aureus, UniProt Q2FYG6). As to the kind of experiment: biochemical. It counts as biochemical. The conditions noted are these: for Kd: substrate inhibition at high substrate concentrations.
For a further experiment, the system named is S. aureus. As to the kind of experiment: Synergy/antagonism two-drug combination assay. It is filed as cell-based, Staphylococcus aureus. In a few lines:
(§1)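 Checkerboard-style two-drug combinations of the test compound with antibiotics. Conversely, the test compound ran as a 3× gradient, 40 μg/mL to 18 ng/mL, with each antibiotic at half its MIC. New MICs came from Gompertz fits.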

Another experiment deals with B. subtilis. As to the kind of experiment: Synergy/antagonism two-drug combination assay. It counts as cell-based, Bacillus subtilis. To be noted: 10 + sulfamethoxazole. The essentials: as §1
Experiment [1] has as its system S. aureus (Newman strain). As to the kind of experiment: S. aureus cell growth inhibition. It counts as cell-based, Staphylococcus aureus.
For experiment [2], the system named is B. subtilis and S. aureus. As to the kind of experiment: Synergy/antagonism assays, average FICI over both organisms. It counts as cell-based. To be noted: drugs in combination with 10, both organisms, n = 24. The essentials:
as §1

In experiment [3] the test system is coupling enzymes (phosphatase and purine nucleoside phosphorylase). As to the kind of experiment: Control: inhibition of the coupling enzymes by high FPP and IPP. It counts as biochemical.
In the next experiment the test system is human FPPS. The conditions noted are these: cited from earlier work.

Where “and” joins values, the source holds several entries; their conditions need not be identical. Identical values can stand only once. Like-named read-outs stand apart in the source and are kept apart here.

On to `CC(C)=CCC/C(C)=C/CC/C(C)=C/CC/C(C)=C/COP(=O)(O)OP(=O)(O)O` [GGPP, geranylgeranyl diphosphate], for which, at SaHepPPS (GGPP as substrate), the Km was 652 µM and the Vmax was determined as 2.2 µM/min. Further, the “substrate-inhibition effect at high concentrations” value at SaHepPPS (high concentrations) was “did not exhibit the substrate-inhibition effect”.
Turning to `CCCCCCCCCCCCC[n+]1ccn(CC(P(=O)([O-])O)P(=O)(O)O)c1` (centres unmarked) [compound 10], the FICI in the experiment with S. aureus (10 + ampicillin) worked out at 1.40; with S. aureus (10 + tetracycline), 1.85; in the experiment on B. subtilis, 1.73. In addition, the “IC50 for S. aureus cell growth inhibition” value in experiment [1] is 7 µg/mL. Further, the FICIavg in experiment [2] is on record as 1.43 ± 0.37.
Regarding `CC(C)=CCC/C(C)=C/CC/C(C)=C/CO[P@@](=O)(O)OP(=O)(O)O` (stereo in doubt) [FPP, farnesyl diphosphate], the “inhibition of the coupling enzymes” value in experiment [3] is “this is not the case”. For the same compound, the Kd at SaHepPPS (Kd (dissociation constant for the inhibitory SES ternary complex)) is 35 µM and ~35 µM.
Regarding `C=C(C)CCOP(=O)(O)OP(=O)(O)O` [IPP, isopentenyl diphosphate], the “inhibition of the coupling enzymes” value in experiment [3] is recorded as “this is not the case”. Besides, the Kd on SaHepPPS (read-out: Kd (dissociation constant for the inhibitory SES ternary complex)) was found to be 300 ± 40 µM.
On to `O=P(O)(O)C(O)(Cn1ccnc1)P(=O)(O)O` [compound 15, zoledronate], for which the “activity against human FPPS” value in the experiment on human FPPS is on record as “potent activity”. On SaHepPPS, this compound displayed an IC50 of about 100 µM.
